RGS4 act = RGS4 potentiators or activators, primary screen, cell-based, HEK293 M3R inducible RGS4, calcium flux; AID 463111, 2010; carbachol calcium flux Fluo4; active compounds read low; 0.92% of 310,000 active; B-score at 10 µM;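 active = B-score of the integrated calcium signal more than 4 SD below the library mean, with starting fluorescence not abnormally high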;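 note: negative B-score means reduced calcium response which marks RGS4 activation or potentiation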
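Test system: HEK293 cells with stable M3R and inducible RGS4; also added: carbachol at ECmax as muscarinic agonist stimulus; schedule: dye loading 30 min 37 °C, buffer rest 30 min RT; technique: kinetic calcium fluorescence imaging with Fluo4-AM dye, 2 µM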
MrgX1 PAM = positive allosteric modulators of MrgX1, primary screen, HEK293 cells, Fluo-4 calcium flux. AID 588675, 2011. 0.63% of 310,000 active. B-score at 10 µM. FDSS; active compounds read high. Mas-related G-protein coupled receptor member X1 (Homo sapiens), Q96LB2;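 active = plate-corrected calcium response at least 3 library SD above typical, normal starting fluorescence, not activating the receptor alone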;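 note: compound read alongside a low EC10 to EC30 dose of BAM8-22 agonist; peak minus trough fluorescence over baseline measured at the second addition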
Target sequence (Q96LB2 whole entry, looked up): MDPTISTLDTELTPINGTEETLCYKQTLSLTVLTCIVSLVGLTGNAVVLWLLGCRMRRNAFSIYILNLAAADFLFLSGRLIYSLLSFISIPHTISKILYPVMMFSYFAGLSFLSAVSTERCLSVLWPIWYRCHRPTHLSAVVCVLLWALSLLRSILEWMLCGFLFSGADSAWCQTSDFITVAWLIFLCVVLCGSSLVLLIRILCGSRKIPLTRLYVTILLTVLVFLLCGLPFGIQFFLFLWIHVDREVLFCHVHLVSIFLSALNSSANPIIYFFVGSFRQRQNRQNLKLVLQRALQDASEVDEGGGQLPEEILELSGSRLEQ
MrgX1 antagonist = antagonists of human MrgX1 receptor, primary screen, HEK293 cells, Fluo-4 calcium flux. BAM8-22 antagonism; active compounds read low. Mas-related G-protein coupled receptor member X1 (Homo sapiens), Q96LB2. B-score at 10 µM. 1.3% of 310,000 active;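 active = calcium-response B-score plate-corrected more than 3 library SD below zero, starting fluorescence within 5 deviations, no agonist response on first addition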;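 note: peak minus trough fluorescence over baseline after final BAM8-22 challenge near maximal dose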
MrgX1 ag = agonists of human MrgX1 receptor, primary screen, HEK293 cells, Fluo-4 calcium flux. Mas-related G-protein coupled receptor member X1 (Homo sapiens), Q96LB2. Fluo-4 calcium fluorescence, agonist mode; active compounds read high. B-score at 10 µM. 0.44% of 310,000 active;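 active = calcium response B-score plate-corrected fluorescence ratio at least 3 library SD, with starting fluorescence B-score inside 5 SD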
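System: HEK293 cells stably expressing human MrgX1 receptor; Dosing: test compound in the initial addition of three; Schedule: overnight plating, then 30 min 37 °C plus 30 min room-temperature dye loading; Detection: kinetic calcium dye fluorescence, Fluo-4 NW; Controls: per-plate positive and negative controls for Z′ factor.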
RGS4 block = RGS4 inhibitors, primary screen, cell-based, HEK293 M3R inducible RGS4, calcium flux; Regulator of G-protein signaling 4 (Homo sapiens), P49798; Fluo-4 calcium flux; active compounds read high; triggered by carbachol at its EC20; B-score at 10 µM; 0.45% of 310,000 active; AID 463165, 2010;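 active = B-score, a plate-corrected calcium signal, over three deviations above library mean, with baseline fluorescence within five deviations of library mean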;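 note: RGS4 expression induced by doxycycline in cells with stable M3 receptor; B-score is computed from the integrated fluorescence ratio over baseline after carbachol; higher B-score means a larger calcium signal and so more RGS4 inhibition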
Target sequence (P49798 whole entry, looked up): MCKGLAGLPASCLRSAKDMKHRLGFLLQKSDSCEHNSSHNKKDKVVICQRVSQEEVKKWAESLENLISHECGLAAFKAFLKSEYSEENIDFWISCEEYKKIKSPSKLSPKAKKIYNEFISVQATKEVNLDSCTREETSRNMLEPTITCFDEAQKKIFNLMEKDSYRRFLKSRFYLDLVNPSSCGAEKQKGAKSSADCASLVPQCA
MrgX1 ag reconf = MrgX1 receptor agonists, duplicate retest, confirmation, HEK293 cells, Fluo-4 calcium flux | shares compounds with MrgX1 ag | Fluo-4 calcium fluorescence, FDSS | activation, % at 10 µM | 78% of 600 active;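 active = calcium signal rise, corrected for plate position, at least 3 library SD high, with starting brightness within 5 such deviations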
HEK293 Ca flux = nonspecific calcium signal in parental HEK293, confirmation, counter-screen for MrgX1 antagonist project, parental HEK293 cells, Fluo-4 calcium flux. shares compounds with MrgX1 antagonist. fluorescence ratio F(max-min)/F0 at 10 µM. 2% of 4,000 active. Fluo-4 calcium fluorescence, FDSS;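 active = duplicate-averaged calcium fluorescence ratio at least three times the standard deviation of buffer wells, a nonspecific response in parental cells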
HEK293 Ca counter = calcium response in parental HEK293 cells, primary screen, counter-screen for MrgX1 allosteric activator project, cell-based, Fluo-4 calcium flux, duplicate; 0.4% of 4,000 active; AID 624114, 2012; shares compounds with MrgX1 antagonist; fluorescence ratio F(max-min)/F0 at 10 µM; Fluo-4 fluorescence ratio; active compounds read high;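 active = calcium fluorescence ratio, averaged over duplicates, at least 3 SD of the buffer-well ratio, meaning a nonspecific response in receptor-free cells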;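 note: untransfected parental HEK293 lacking MrgX1 used as counterscreen for MrgX1 allosteric activators; fluorescence change taken during the second addition on a kinetic imager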
HEK293 Ca cntr2 = calcium response in parental HEK293 cells, primary screen, counter-screen for MrgX1 agonist project, cell-based, Fluo-4 calcium flux, duplicate, agonist mode; shares compounds with MrgX1 antagonist; Fluo-4 calcium fluorescence (FDSS); active compounds read high; fluorescence ratio F(max-min)/F0 at 10 µM; 8.7% of 4,000 active; AID 624115, 2012;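 active = calcium fluorescence ratio at least three times the spread of buffer wells, meaning a non-specific response in parental cells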
An asterisk follows results filed as active. An excerpt weighted towards active compounds, which were near 3.5% of everything screened.

`CCCc1nc2ccccc2c(=O)n1/N=C/c1c(C)[nH]n(-c2ccc(C)cc2)c1=O` gave RGS4 act inactive, MrgX1 PAM inactive, MrgX1 antagonist inactive, MrgX1 ag 78*, RGS4 block inactive, MrgX1 ag reconf 320%*, HEK293 Ca flux inactive, HEK293 Ca counter inactive and HEK293 Ca cntr2 91*.
`Cn1c(N)c(S(=O)(=O)N2CCN(c3ccccc3Cl)CC2)c(=O)n(C)c1=O` gave RGS4 act inactive, MrgX1 PAM inactive, MrgX1 antagonist inactive, MrgX1 ag inactive and RGS4 block inactive.
Screening CCOC(=O)C1CCCN(/C=C2\SC(=S)N(CC)C2=O)C1 (stereo not given) returned RGS4 act inactive, MrgX1 PAM inactive, MrgX1 antagonist inactive, MrgX1 ag inactive and RGS4 block inactive.
`COc1ccc(N=C(N)SCc2ccccn2)cc1` gave RGS4 act inactive, MrgX1 PAM inactive, MrgX1 antagonist inactive, MrgX1 ag 87*, RGS4 block inactive, MrgX1 ag reconf 341%*, HEK293 Ca flux inactive, HEK293 Ca counter inactive and HEK293 Ca cntr2 92*.
`CCOC(=O)c1ccc2c(c1)NCc1cccc(OC)c1O2` gave RGS4 act inactive, MrgX1 PAM inactive, MrgX1 antagonist inactive, MrgX1 ag 28*, RGS4 block inactive, MrgX1 ag reconf inactive, HEK293 Ca flux inactive, HEK293 Ca counter inactive and HEK293 Ca cntr2 inactive.
`NCCC(=O)N1c2ccccc2Sc2ccc(Cl)cc21` gave RGS4 act inactive, MrgX1 PAM inactive, MrgX1 antagonist inactive, MrgX1 ag 79*, RGS4 block inactive, MrgX1 ag reconf 244%*, HEK293 Ca flux inactive, HEK293 Ca counter inactive and HEK293 Ca cntr2 inactive.
For Cc1ccc(N(CC(=O)NCc2ccco2)C(=O)CNS(=O)(=O)c2ccc(F)cc2)c(C)c1 the results were RGS4 act inactive, MrgX1 PAM inactive, MrgX1 antagonist inactive, MrgX1 ag inactive and RGS4 block inactive.
Screening N#Cc1nc(Cc2ccccc2)oc1NCc1ccccc1 returned RGS4 act inactive, MrgX1 PAM inactive, MrgX1 antagonist inactive, MrgX1 ag 31*, RGS4 block inactive, MrgX1 ag reconf 108%*, HEK293 Ca flux inactive, HEK293 Ca counter inactive and HEK293 Ca cntr2 inactive.
O=C1c2cccc3c([N+](=O)[O-])ccc(c23)C(=O)N1CCc1ccccn1 was read as RGS4 act inactive, MrgX1 PAM inactive, MrgX1 antagonist inactive, MrgX1 ag inactive and RGS4 block inactive.
CC1(C)CC(=O)C(C(C2=C(O)CC(C)(C)CC2=O)c2ccc(Cl)c([N+](=O)[O-])c2)C(=O)C1 (stereo not given) was read as RGS4 act inactive, MrgX1 PAM inactive, MrgX1 antagonist inactive, MrgX1 ag 91*, RGS4 block inactive, MrgX1 ag reconf inactive, HEK293 Ca flux inactive, HEK293 Ca counter inactive and HEK293 Ca cntr2 inactive.
